Data reported in PMC8341878 (RSC Chemical Biology, 2020).
≈ marks a conversion by molar mass, not a printed value. Where “and” joins values, the source holds several entries; their conditions need not be identical. Identical values can stand only once. Peptide text beside a SMILES is read from it.

Experiments:
[1] = target: ^EcSC (E. coli sliding clamp, DnaN) (Escherichia coli, UniProt P0A988); experiment: ITC, peptide interaction with E. coli sliding clamp; assay type: binding
Procedure, shortened: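 Recombinant His-tagged E. coli DnaN was expressed in BL21(DE3) pLys (IPTG 0.1 mM, 28 °C overnight), purified by Ni-NTA then Source Q, and exchanged into 10 mM Hepes pH 7.4, 0.15 M NaCl, 3 mM EDTA. Peptide (100 to 400 μM) was injected stepwise into 20 or 30 μM clamp at 30 °C. Peptide-into-buffer controls were subtracted. Each titration was run at least twice; mean ± sd.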

E. coli D22 strain = experiment: Microdilution broth assay; assay type: cell-based, Escherichia coli
Procedure, shortened: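 E. coli D22 was grown in Mueller Hinton broth to OD600 0.6–0.8, then diluted so wells held about 2 to 5 × 10^5 cfu per mL with serially diluted peptide in MH broth. Plates were read at 620 nm after 18–24 h at 37 °C. MIC was the lowest concentration with no turbidity increase. For MBC, wells were plated on LB agar; ≥99.9% kill versus inoculum. Duplicates, ≥2 independent experiments.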

Mycobacterium smegmatis = conditions: cited from earlier work
[2] = E. coli D22, decrease of at least 99.9% of cell viability vs inoculum, minimum of 2 independent biological replicates

Chain of ^EcSC (E. coli sliding clamp, DnaN) (P0A988 whole entry): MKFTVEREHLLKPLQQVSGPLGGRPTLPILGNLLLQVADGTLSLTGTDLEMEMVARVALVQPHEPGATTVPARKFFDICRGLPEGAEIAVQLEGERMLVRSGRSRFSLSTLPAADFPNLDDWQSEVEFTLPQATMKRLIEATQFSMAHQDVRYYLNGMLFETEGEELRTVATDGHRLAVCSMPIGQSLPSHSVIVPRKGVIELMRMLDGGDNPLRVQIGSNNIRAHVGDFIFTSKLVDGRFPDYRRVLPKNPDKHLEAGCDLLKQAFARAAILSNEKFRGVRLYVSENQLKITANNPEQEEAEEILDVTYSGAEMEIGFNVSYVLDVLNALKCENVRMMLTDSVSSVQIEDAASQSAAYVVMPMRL

CC[C@H](C)[C@H](NC(=O)[C@@H](CCCNC(=N)N)NC(=O)[C@H](CCCNC(=N)N)NC(=O)[C@@H]1CCCN1C(=O)[C@@H]1CCCN1C(=O)[C@H](CCCNC(=N)N)NC(=O)[C@@H]1CCCN1C(=O)[C@H](CCCNC(=N)N)NC(=O)[C@@H]1CCCN1C(=O)[C@H](CC(C)C)NC(=O)[C@H](Cc1ccc(O)cc1)NC(=O)[C@@H]1CCCN1C(=O)[C@@H]1CCCN1C(=O)[C@H](CCCCN)NC(=O)[C@H](CC(=O)O)NC(=O)[C@@H](N)C(C)C)C(=O)N[C@@H](Cc1ccc(O)cc1)C(=O)N[C@@H](CC(N)=O)C(=O)N[C@H](CCCNC(=N)N)C(N)=O [Onc112] (HELM PEPTIDE1{V.D.K.P.P.Y.L.P.R.P.R.P.P.R.[dR].I.Y.N.[dR].[am]}$$$$V2.0)
K D ([1]; ITC at 30 °C, R1 buffer 10 mM Hepes pH 7.4, 0.15 M NaCl, 3 mM EDTA, peptide 100-400 μM into SC 20 or 30 μM, means ± sd of at least 2 independent experiments, ni = no specific interaction): ni
MBC (E. coli D22 strain; [2]): 1 µg/mL (≈ 0.418 µM)

griselimycin
frequency of resistance (Mycobacterium smegmatis): 5 × 10^−10

CC1(C)S[C@@H]2[C@H](NC(=O)[C@H](N)c3ccccc3)C(=O)N2[C@H]1C(=O)O [Ampicillin]
MBC (E. coli D22 strain; Escherichia coli, D22STRAIN): 16 µg/mL (≈ 45.8 µM)
MIC (E. coli D22 strain; Escherichia coli, D22STRAIN): 22.9 µM to 45.8 µM and 8 µg/mL to 16 µg/mL

CN(C)[C@@H]1C(O)=C(C(N)=O)C(=O)[C@@]2(O)C(O)=C3C(=O)c4c(O)cccc4[C@@](C)(O)[C@H]3C[C@@H]12 [Tetracycline]
MBC (E. coli D22 strain; Escherichia coli, D22STRAIN): 0.5 µg/mL (≈ 1.13 µM)
MIC (E. coli D22 strain; Escherichia coli, D22STRAIN): 0.56 µM to 1.12 µM and 0.25 µg/mL to 0.5 µg/mL

CC[C@H](C)[C@H](NC(=O)[C@@H]1CCCN1C(=O)[C@H](CCCNC(=N)N)NC(=O)[C@@H]1CCCN1C(=O)[C@@H]1CCCN1C(=O)[C@@H](NC(=O)[C@@H]1CCCN1C(=O)[C@H](CCCNC(=N)N)NC(=O)[C@@H]1CCCN1C(=O)[C@H](CC(C)C)NC(=O)[C@H](Cc1ccc(O)cc1)NC(=O)[C@H](CO)NC(=O)CNC(=O)[C@H](CCCCN)NC(=O)[C@H](CC(=O)O)NC(=O)[C@@H](N)C(C)C)[C@@H](C)O)C(=O)N[C@@H](Cc1ccc(O)cc1)C(=O)N[C@@H](CC(N)=O)C(=O)N[C@@H](CCCNC(=N)N)C(=O)N[C@@H](CC(N)=O)C(=O)NCC(=O)N1CCC[C@H]1C(=O)N[C@@H](CCCNC(=N)N)C(=O)N[C@@H](CCC(N)=O)C(=O)N[C@@H](CC1CCCCC1)C(=O)N[C@@H](CC(=O)O)C(=O)N[C@@H](CC(C)C)C(=O)N[C@@H](Cc1ccccc1)C(=O)O [Py-P7] (HELM PEPTIDE1{V.D.K.G.S.Y.L.P.R.P.T.P.P.R.P.I.Y.N.R.N.G.P.R.Q.[Cha].D.L.F}$$$$V2.0)
MBC (E. coli D22 strain; [2]): 8 µg/mL (≈ 2.42 µM)

CC[C@H](C)[C@H](NC(=O)[C@@H](CCCNC(=N)N)NC(=O)[C@H](CCCNC(=N)N)NC(=O)[C@@H]1CCCN1C(=O)[C@@H]1CCCN1C(=O)[C@H](CCCNC(=N)N)NC(=O)[C@@H]1CCCN1C(=O)[C@H](CCCNC(=N)N)NC(=O)[C@@H]1CCCN1C(=O)[C@H](CC(C)C)NC(=O)[C@H](Cc1ccc(O)cc1)NC(=O)[C@@H]1CCCN1C(=O)[C@@H]1CCCN1C(=O)[C@H](CCCCN)NC(=O)[C@H](CC(=O)O)NC(=O)[C@@H](N)C(C)C)C(=O)N[C@@H](Cc1ccc(O)cc1)C(=O)N[C@@H](CC(N)=O)C(=O)N[C@H](CCCNC(=N)N)C(=O)N[C@@H](CC(N)=O)C(=O)NCC(=O)N1CCC[C@H]1C(=O)N[C@@H](CCCNC(=N)N)C(=O)N[C@@H](CCC(N)=O)C(=O)N[C@@H](CC1CCCCC1)C(=O)N[C@@H](CC(=O)O)C(=O)N[C@@H](CC(C)C)C(=O)N[C@@H](Cc1ccccc1)C(=O)O [Onc112-P7] (HELM PEPTIDE1{V.D.K.P.P.Y.L.P.R.P.R.P.P.R.[dR].I.Y.N.[dR].N.G.P.R.Q.[Cha].D.L.F}$$$$V2.0)
Kd ([1]; SD): 200 ± 0.1 nM
MBC (E. coli D22 strain; [2]): 2 µg/mL (≈ 0.576 µM)
